Assay [1] deals with T1, Muscarinic acetylcholine receptor M1 (Rattus norvegicus) (UniProt P08482).
T1 sequence (whole entry): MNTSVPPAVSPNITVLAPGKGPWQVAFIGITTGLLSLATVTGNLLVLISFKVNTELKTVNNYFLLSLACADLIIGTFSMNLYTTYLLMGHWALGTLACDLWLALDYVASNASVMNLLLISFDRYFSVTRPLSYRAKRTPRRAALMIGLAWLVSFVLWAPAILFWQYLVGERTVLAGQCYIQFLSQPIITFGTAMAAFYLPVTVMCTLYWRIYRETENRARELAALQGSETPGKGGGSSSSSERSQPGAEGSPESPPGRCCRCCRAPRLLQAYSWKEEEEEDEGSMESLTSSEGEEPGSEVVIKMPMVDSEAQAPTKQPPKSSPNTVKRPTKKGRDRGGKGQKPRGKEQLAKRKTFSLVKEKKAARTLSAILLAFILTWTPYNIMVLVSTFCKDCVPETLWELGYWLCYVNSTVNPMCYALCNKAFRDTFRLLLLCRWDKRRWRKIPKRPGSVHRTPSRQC
The assay can be described thus: Compound was tested for percent inhibition against displacement of [3H]pirenzepine from rat cortex membrane expressing muscarinic M1 receptor at 10^-6 M.

Assay [2] concerns the target T2, Muscarinic acetylcholine receptor M1 (Rattus norvegicus, UniProt P08482).
T2 sequence (P08482 whole entry): T1 sequence (whole entry)
Description: Displacement of [3H]pirenzepine from rat cortex membrane expressing muscarinic M1 receptor. The method, boiled down:
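M1 binding: male Wistar rat cerebral cortex membranes were resuspended in 8.3 mM Tris-HCl with 1.25 mM MnCl2, pH 7.4. Membranes (250 μg protein) were incubated with about 1.0 nM [3H]pirenzepine for 60 min at 25 °C. Atropine 10 μM defined nonspecific binding. Bound radioactivity was collected by filtration and counted by scintillation. IC50 came from logit-log analysis, converted by Cheng-Prusoff to Ki; single experiment in triplicate.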

The nature of assay [3]: Minimum dose required for subcutaneous administration to improve scopolamine-induced impairment of passive avoidance task in mouse(anti-amnesic effect).
The subject of assay [4] is Mus musculus. Description: Dose producing more than 30 mg of saliva as a total amount was determined in vivo in mice. The class given is functional. In outline:
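Male ICR mice were dosed sc, and saliva was collected at 15 and 45 min after dosing. ED30mg is the dose giving more than 30 mg total saliva. Dosing started at 30 mg/kg and fell stepwise by thirds. Each dose group had 3-6 mice.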

For assay [5], the system named is Mus musculus. Description: Dose required to reduce the rectal temperature (hypothermia) by 2 degree Celsius was determined in vivo in mice. The class given is functional. In outline:
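Rectal temperature of male ICR mice was taken with a thermoprobe before and 30 min after sc dosing. Dosing started at 30 mg/kg and fell by thirds until a drop over 2 °C no longer occurred, giving ED Δ2°C. Each dose group had 3-6 mice.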

Assay [6] has as its target T3, Muscarinic acetylcholine receptor M2 (Mus musculus) (UniProt Q9ERZ4).
T3 sequence (whole entry): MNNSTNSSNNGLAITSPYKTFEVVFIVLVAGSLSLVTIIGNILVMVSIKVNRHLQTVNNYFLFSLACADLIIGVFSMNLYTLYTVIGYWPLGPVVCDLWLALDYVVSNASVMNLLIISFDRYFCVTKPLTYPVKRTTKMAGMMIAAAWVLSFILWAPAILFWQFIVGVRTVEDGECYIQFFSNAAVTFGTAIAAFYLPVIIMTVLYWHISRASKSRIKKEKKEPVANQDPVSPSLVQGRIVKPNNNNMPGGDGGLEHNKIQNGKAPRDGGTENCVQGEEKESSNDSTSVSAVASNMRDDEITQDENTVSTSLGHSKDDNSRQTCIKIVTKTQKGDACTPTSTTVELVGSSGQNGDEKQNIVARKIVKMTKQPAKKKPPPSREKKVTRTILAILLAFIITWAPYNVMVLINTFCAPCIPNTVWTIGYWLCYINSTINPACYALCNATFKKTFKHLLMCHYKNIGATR
Description: In vivo muscarinic effect of […] hypothermia against central M2 receptor in mice at dose under 30 mg/kg sc (2 degree Celsius). It is filed as functional, organism-based. Also on record: dose 30 mg/kg. The method, boiled down:
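Male ICR mice given test compound subcutaneously. Rectal temperature taken by thermoprobe before dosing and 30 min after. ED for a 2 °C fall was found by starting at 30 mg/kg and lowering each dose to one-third of the previous until no drop over 2 °C was seen. 3-6 mice per dose group.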

The test system of assay [7] is Mus musculus. The assay can be described thus: Dose sc producing more than 30 mg of saliva as a total amount was determined in vivo in mice. The class given is functional. The method, boiled down: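 Male ICR mice given test compound subcutaneously. Saliva collected at 15 and 45 min after dosing. ED30mg is the dose giving more than 30 mg total saliva. Start at 30 mg/kg, then lower each dose to one-third of the previous until the criterion fails. 3-6 mice per dose group.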

Assay [8] deals with T4, Muscarinic acetylcholine receptor M2 (Rattus norvegicus, UniProt P10980).
T4 sequence (P10980 whole entry): T3 sequence (whole entry) with G270V, K316R, R321K, T331A, A336V
The assay can be described thus: Compound tested in vitro for displacement of [3H]quinuclidinyl benzilate from rat cerebellum membrane expressing muscarinic M2 receptor. The class given is tissue-based. The method, boiled down: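 Male Wistar rat cerebellum homogenised in 0.32 M sucrose, spun at 900g then 11500g (4 °C), pellet washed in 5 mM Tris-HCl pH 7.4, stored -80 °C. Incubation in 50 mM Na+/K+ phosphate pH 7.4 with 0.06 nM [3H]QNB and 150 μg protein, 60 min at 25 °C. Nonspecific binding with 10 μM atropine. Filtration, scintillation counting. Triplicate, single experiment. Logit-log IC50 converted to Ki by Cheng-Prusoff.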

The target in assay [9] is T4, Muscarinic acetylcholine receptor M2. The assay can be described thus: Tested against muscarinic M2 receptor by displacement of [3H]quinuclidinyl benzilate from rat cerebellum membrane. The class given is tissue-based. In outline: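 M2 binding: male Wistar rat cerebellum membranes (150 μg protein) were incubated with 0.06 nM [3H]QNB in 50 mM Na+/K+ phosphate, pH 7.4, for 60 min at 25 °C. Atropine 10 μM defined nonspecific binding. Bound radioactivity was collected by filtration and counted by scintillation. Ki came from logit-log IC50 with Cheng-Prusoff correction; single experiment in triplicate, with 95% confidence intervals.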

The test system of assay [10] is Muscarinic acetylcholine receptors M1 & M2 (Rattus norvegicus). The assay can be described thus: The ratio of Ki for M2 receptor to the Ki for M1 receptor was determined.
Assay [11] concerns Rattus norvegicus. The assay can be described thus: Increase in blood pressure of pithed rats after intravenous administration at 3 mg/kg. The class given is functional. In outline: (§1)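 Male Wistar rats (ca. 200–300 g) were ether-anesthetized, tracheally catheterized, pithed with a steel rod and ventilated with room air. Drugs were given iv via the left femoral vein. Arterial pressure was recorded from the left common carotid artery, with body temperature held at 37 °C.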

The test system of assay [12] is Rattus norvegicus. Description: Increase in blood pressure of pithed rats after intravenous administration at 0.1 mg/kg. The class given is functional. In outline: as §1

Numbering of substitutions follows the chain as printed.

Compound `CN1CCC2(CC1)OC(=S)NC2=O` came in with an inhibition in [1] of 0%. Moreover, the Ki in assay [2] was over 10 µM. The MED in assay [3] was found to be 30 mg/kg.

For `CCN1C(=O)OC2(CCCN(C)C2)C1=O` (configuration not stated), the Ki in assay [2] is over 10 µM. The MED in assay [3] is over 30 mg/kg.

Turning to `CN1CCC2(CC1)OC(=O)N(C(C)(C)C)C2=O`, the Ki in assay [2] is 1.5 µM.

On to `CCN1C(=O)OC2(CCN(Cc3ccccc3)CC2)C1=O`, for which the inhibition in assay [1] was determined as 2%. Also, the Ki in [2] was over 10 µM.

Compound `CN1CCC2(CC1)OC(=O)N(CCN1CCOCC1)C2=O` showed an inhibition in assay [1] of 10%. In assay [2], the Ki was over 10 µM. The same compound showed an MED in assay [3] of over 30 mg/kg.

Consider `CCN1C(=O)OC2(CCNCC2)C1=O.Cl`, for which the ED30 in [4] is over 30 mg/kg. Moreover, in assay [5], the ED delta is over 30 mg/kg. In assay [2], this compound displayed a Ki of 7.8 µM. Moreover, the MED in assay [3] is 0.3 mg/kg.

On to `CN1CCC2(CC1)OC(=O)N(C)C2=O`, for which the affinity in assay [2], expressed as Ki, was 16 µM. The compound also yielded an MED in [3] of over 30 mg/kg.

`CN1CCC2(CC1)OC(=O)N(CC(N)=O)C2=O` came in with an inhibition in assay [1] of 36%. In addition, in assay [2], the Ki is over 10 µM. The compound also returned an MED in [3] of over 30 mg/kg.

With `CN1CCC2(CC1)OC(=O)NC2=O`, the inhibition in assay [1] came out at 0%. This compound came in with a Ki in assay [2] of over 10 µM. This compound also gave an MED in assay [3] of over 30 mg/kg.

For `CN1CCC2(CC1)OC(=S)N(c1ccccc1)C2=O`, in [2], the affinity corresponds to a Ki of 4 µM.

Compound `CCN1C(=O)OC2(CCN(CCCC(=O)OC)CC2)C1=O` had an inhibition in assay [1] of 0%. The compound further yielded a Ki in assay [2] of over 10 µM. This compound returned an MED in [3] of 30 mg/kg.

For `CCN1C(=O)OC2(CCN(C)C2)C1=O` (configuration not stated), the Ki in assay [2] is over 10 µM. The same compound yielded an MED in assay [3] of over 30 mg/kg.

Consider `COC(=O)CN1C(=O)OC2(CCN(C)CC2)C1=O`, for which the inhibition in assay [1] worked out at 40%. This compound showed a Ki in [2] of over 10 µM.

In assay [2], `COC(=O)CCCN1C(=O)OC2(CCN(C)CC2)C1=O` showed a Ki of 6.4 µM. Also, in [3], the MED is over 30 mg/kg.

`CCN1C(=O)OC2(CCN(CC#CCOC(=O)Nc3cccc(Cl)c3)CC2)C1=O`: the inhibition in [1] came to 0%. In assay [2], this compound gave a Ki of over 10 µM. In assay [3], this compound came in with an MED of over 30 mg/kg.

Regarding `C=CCN1C(=O)OC2(CCN(C)CC2)C1=O`, affinity in assay [2] was put at a Ki of 5.1 µM. In addition, in assay [3], the MED was over 30 mg/kg.

Turning to `CN1CCC2(CC1)OC(=S)N(C(C)(C)C)C2=O.Cl`, the ED delta in assay [6] was determined as 30 mg/kg. For the same compound, the ED30 in assay [7] was over 30 mg/kg. The Ki in assay [8] was 2.1 µM; in assay [2] it was 0.21 µM.

With `CCN1C(=O)OC2(CCN(C)CC2)C1=O.Cl`, the Ki in [9] came out at 7.8 µM; in assay [2] it was 5 µM. Moreover, the M2/M1 Index in assay [10] is 1.5. The compound further came in with an ED30 in [4] of 30 mg/kg. The compound further had an ED delta in [5] of over 30 mg/kg. The same compound had a BP in assay [11] of 24 mmHg. For the same compound, in assay [3], the MED came out at 0.3 mg/kg.

In the case of `CCN1C(=O)C2(CCN(C)CC2)OC1=S`, the ED delta in assay [6] is 30 mg/kg. In [7], this compound came in with an ED30 of 30 mg/kg. In addition, the Ki in [8] was found to be 4.3 µM; in assay [2], 0.89 µM.

Compound `CN1CCC2(CC1)OC(=O)N(c1cccc(Cl)c1)C2=O` registered a Ki in [2] of 12 µM. The compound further had an MED in assay [3] of 0.3 mg/kg.

Consider `Br.CCN1C(=O)CC2(CCN(C)CC2)C1=O`, for which the M2/M1 Index in [10] is 2.1. Moreover, the ED30 in assay [7] stood at 0.5 mg/kg. Besides, in [5], the ED delta stood at 1 mg/kg. In addition, the Ki in assay [8] stood at 0.97 µM; in assay [2], 0.46 µM. Also, the BP in assay [12] was 12 mmHg. The compound further had an MED in assay [3] of 0.1 mg/kg.

The values above are taken from ChEMBL document CHEMBL1126758, “Synthesis and structure-activity studies of a series of spirooxazolidine-2,4-diones: 4-oxa analogues of the muscarinic agonist 2-ethyl-8-methyl-2,8-diazaspiro[4.5]decane-1,3-dione” (J Med Chem, 1993).
